MrgX1 allo act – allosterically activates human MrgX1 receptor signaling. 310,000 tested, 0.63% active. B-score at 10 µM. AID 588675. MrgX1-HEK293, Fluo-4 calcium flux, FDSS; active compounds read high. Q96LB2;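 active means plate-corrected calcium response at least 3 library SD above typical, normal starting fluorescence, not activating the receptor alone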;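 further: compound read alongside a low EC10 to EC30 dose of BAM8-22 agonist; peak minus trough fluorescence over baseline measured at the second addition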
Target sequence (Q96LB2 whole entry, looked up): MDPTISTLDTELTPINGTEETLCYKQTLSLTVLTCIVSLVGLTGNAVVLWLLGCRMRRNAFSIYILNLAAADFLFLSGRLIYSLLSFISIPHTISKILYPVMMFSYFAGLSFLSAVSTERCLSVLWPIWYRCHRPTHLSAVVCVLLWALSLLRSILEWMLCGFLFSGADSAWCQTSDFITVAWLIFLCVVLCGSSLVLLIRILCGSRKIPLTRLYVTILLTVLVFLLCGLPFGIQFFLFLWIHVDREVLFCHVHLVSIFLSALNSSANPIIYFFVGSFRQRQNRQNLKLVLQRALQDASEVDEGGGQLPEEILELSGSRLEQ
MrgX1 ag – human MrgX1 receptor agonism, primary screen; MrgX1-HEK293 cells, Fluo-4 calcium fluorescence, agonist mode; active compounds read high; B-score at 10 µM; 310,000 tested, 0.44% active;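 active means calcium response B-score plate-corrected fluorescence ratio at least 3 library SD, with starting fluorescence B-score inside 5 SD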
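Assay system: stable human MrgX1 HEK293 cell line. Quantity: 15,000 cells per well. Schedule: cells plated overnight, dye loaded 0.5 h 37 °C, 0.5 h room temperature. Detection: Fluo-4 NW calcium-flux fluorescence, kinetic read. Read-out basis: peak-minus-minimum fluorescence over baseline, converted to B scores. Control set: positive and negative control wells on each plate.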
MrgX1 antag – antagonists of human MrgX1 receptor; Q96LB2; MRGX1-HEK293 calcium flux, Fluo-4, BAM8-22 antagonism; active compounds read low; B-score at 10 µM; 310,000 tested, 1.3% active; AID 588676;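 active means calcium-response B-score plate-corrected more than 3 library SD below zero, starting fluorescence within 5 deviations, no agonist response on first addition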;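 further: peak minus trough fluorescence over baseline after final BAM8-22 challenge near maximal dose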
RGS4 block – inhibitors of human RGS4; P49798; HEK293 M3R/RGS4 inducible, Fluo-4 calcium flux; active compounds read high; triggered by carbachol at its EC20; B-score at 10 µM; 310,000 tested, 0.45% active;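 active means B-score, a plate-corrected calcium signal, over three deviations above library mean, with baseline fluorescence within five deviations of library mean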;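 further: RGS4 expression induced by doxycycline in cells with stable M3 receptor; B-score is computed from the integrated fluorescence ratio over baseline after carbachol; higher B-score means a larger calcium signal and so more RGS4 inhibition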
Target sequence (P49798 whole entry, looked up): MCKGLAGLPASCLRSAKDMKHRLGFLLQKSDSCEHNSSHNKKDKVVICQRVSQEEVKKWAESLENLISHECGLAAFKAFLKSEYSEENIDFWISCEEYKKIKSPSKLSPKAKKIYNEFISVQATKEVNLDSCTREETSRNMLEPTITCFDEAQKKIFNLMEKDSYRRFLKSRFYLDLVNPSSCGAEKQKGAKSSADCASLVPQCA
RGS4 act – RGS4 potentiation or activation | HEK293 M3R/inducible RGS4, carbachol calcium flux Fluo4; active compounds read low | B-score at 10 µM | 310,000 tested, 0.92% active;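 active means B-score of the integrated calcium signal more than 4 SD below the library mean, with starting fluorescence not abnormally high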;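 further: negative B-score means reduced calcium response which marks RGS4 activation or potentiation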
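Detection: kinetic calcium fluorescence imaging with Fluo4-AM dye, 2 µM / Material: HEK293 cells with stable M3R and inducible RGS4 / Schedule: recording 10 s baseline at 1 Hz, 100 s post-agonist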
RGS4 act valid – RGS4 activation, validation assay; HEK293 M3R/RGS4 inducible, carbachol calcium flux Fluo4; 1,100 tested, 89% active; inhibition, % at 10 µM; shares compounds with RGS4 act; AID 602282;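 active means inhibition above 3 SD of the buffer control wells, cut at about 41% in these data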;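 further: signal is the integrated peak-minus-minimum Fluo4 fluorescence over baseline ratio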
M3R Ca counter – activity in cells without induced RGS4 expression; shares compounds with RGS4 act; HEK293 M3R non-induced RGS4, Fluo4 calcium flux; after carbachol challenge at its EC90; inhibition, % at 10 µM; 1,100 tested, 82% active;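 active means inhibition exceeding 3 SD of buffer-only control wells, cut at about 26% in these data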;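 further: percent drop in integrated peak-minus-baseline over baseline Fluo4 ratio after carbachol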
Each line names hits and unclear results; the compound was inactive in the other large screens (follow-up assays come after a bar, where shown). Rows were chosen to be rich in hits. Some 3.5% of all compounds tested hit in one or more screens of this group.

CCC(=O)Nc1ccc(NC(=O)c2cc3ccccc3o2)c(OC)c1	none
CCCCn1c2ccc(F)cc2c2nnc(SCCN3CCCCC3)nc21	RGS4 act -7.78 (no result: MrgX1 allo act, MrgX1 ag, MrgX1 antag) | RGS4 act valid 84.0 | M3R Ca counter 34.8
Cc1cc2ncn(C(=O)c3c(-c4ccccc4)noc3C)c2cc1C	none
CC(=O)c1cc(CN2CCC(C(=O)Nc3ccc(-n4nc(C)cc4C)cc3)CC2)cs1	none
CCOC(=O)c1cnc2c(Cl)cccc2c1NCCN(C)C	none
Cc1nccn1CCc1n[nH]c(=S)n1Cc1ccccc1	RGS4 act -9.47 | RGS4 act valid 86.0 | M3R Ca counter 68.3
COc1cc([N+](=O)[O-])cc(/C=N/NC(=O)C(O)(c2ccccc2)c2ccccc2)c1O	none
COc1ccccc1N=Nc1c(C)n[nH]c1C	none
CCN(CC)C(=O)N1c2ccccc2C=Cc2ccccc21	none
O=S(=O)(c1ccc(Oc2ccc(F)c(Cl)c2)nc1)N1CCOCC1	none
Cc1ncc(CO)c2c1Oc1nc(-c3ccccc3)nc(SCC(=O)N3CCCCC3)c1C2	RGS4 act -7.8 | RGS4 act valid 76 | M3R Ca counter 40
O=C(Nc1ccc2c(c1)OCCO2)c1cccnc1	RGS4 act -8.07 | RGS4 act valid inactive | M3R Ca counter inactive
CCn1nc(C)c(CNC(=O)Nc2ccccc2C(=O)OC)c1C	none
COc1ccc(CN2CCNC(=O)C2CC(=O)N(C)Cc2nc(C)cs2)c(OC)c1 (stereo not given)	none
CN1CCCC(C#CC(O)(c2ccccc2)c2ccccc2)C1 (stereo not given)	RGS4 act -11 | RGS4 act valid 94 | M3R Ca counter 92
CC1=NNC(=O)/C1=C\c1cn(-c2ccccc2)nc1-c1ccc(Cl)cc1	none
Cc1ccc2[nH]c(=O)c(C(c3nnnn3C3CCCC3)N(Cc3cccnc3)Cc3ccco3)cc2c1 (stereo not given)	none
COC(=O)c1cccc(Oc2cccc(Cl)n2)c1	none
S=c1[nH]nc(-c2ccccc2Cl)n1/N=C/C=C/c1ccco1	RGS4 act -8.2 | RGS4 act valid 94 | M3R Ca counter 89
Cc1[nH]n(-c2ccccc2)c(=O)c1C=Nc1ccc(S(N)(=O)=O)cc1	none
Clc1ccc(N2CCN(/N=C/c3cccnc3)CC2)cc1	none
O=C(Nc1ccc(F)cc1)OCCOc1ccc([N+](=O)[O-])cc1	none
COCCNCC(=O)N1c2ccccc2Sc2ccccc21	RGS4 act -9.5 | RGS4 act valid 94 | M3R Ca counter 41
O=C(NNC(=S)NC(=O)c1ccccc1[N+](=O)[O-])c1ccccc1[N+](=O)[O-]	none
Cc1ccc2cc(NC(=O)c3ccc(C(C)(C)C)cc3)ccc2n1	RGS4 act -8.2 | RGS4 act valid 84 | M3R Ca counter 81
O=C1NC(c2ccccc2)=C(c2ccc3ccccc3n2)C(c2ccccc2)N1 (stereo not given)	none
CC1CCCN(CCOc2cccc(Oc3ccccc3)c2)C1 (stereo not given)	RGS4 act -8.64 | RGS4 act valid 90.5 | M3R Ca counter 56.8
CN(C)C/C=C/C(O)(c1ccccc1)c1ccccc1	RGS4 act -9.3 | RGS4 act valid 93 | M3R Ca counter 75
Cc1onc(-c2ccccc2)c1C(=O)Nc1ccc(S(=O)(=O)NC(C)(C)C)cc1	none
CCc1ccc(NC(=O)C2CC=CCC2C(=O)O)cc1 (stereo not given)	none
Cc1ccc(N2C(=O)CSC2c2c(F)cccc2Cl)cc1 (stereo not given)	RGS4 act -10 | RGS4 act valid 93 | M3R Ca counter 92
COc1cccc(CN2CCCC(C(=O)Nc3ccc(-c4cscn4)cc3)C2)c1 (stereo not given)	RGS4 act -9.9 | RGS4 act valid 92 | M3R Ca counter 62
O=C(COc1ccccc1)NNC(=S)NC(=O)c1ccccc1	none
N#CC1=C(N)OC2=C(C(=O)CC(c3ccccc3)C2)C1c1ccc2c(c1)OCO2 (stereo not given)	RGS4 act -8.2 | RGS4 act valid 92 | M3R Ca counter 68
COc1ccc2c(C)c(CCC(=O)NCCCN3CCCC3=O)c(=O)oc2c1C	RGS4 act -8.9 | RGS4 act valid inactive | M3R Ca counter inactive
Cc1cc(C)n2nc(SCCC(=O)NCc3ccccc3)nc2n1	none
COC(=O)c1ccc(N(CC(=O)NC2CCCC2)C(=O)c2ccc(C)s2)cc1	RGS4 act -8.9 | RGS4 act valid inactive | M3R Ca counter inactive
Cc1cc(C)c(S(=O)(=O)NCc2cccnc2)cc1C	none
COc1ccc(C(=O)CSc2[nH]c(=O)cc(C(F)(F)F)c2C#N)cc1	none
Cc1cnc(NC(=O)c2ccc(-c3nc4ccccc4s3)o2)s1	RGS4 act -9.7 | RGS4 act valid 79 | M3R Ca counter 32
COc1ccc(C(=O)N/C(=C/c2cccnc2)C(=O)Nc2cccc(C(C)=O)c2)cc1OC	none
COc1ccc(/C=C2\SC(=S)NC2=O)cc1OS(=O)(=O)c1ccc(NC(C)=O)cc1	none (no result: MrgX1 allo act, MrgX1 ag, MrgX1 antag)
O=C1CC(c2ccccc2)CC(O)=C1C=NCc1ccc(Cl)c(Cl)c1 (stereo not given)	none
CCc1ccc2c(c1)Sc1ccccc1CC2N1CCN(C)CC1 (stereo not given)	RGS4 act -8.9 | RGS4 act valid 92 | M3R Ca counter 90
COc1cccc(NC(=O)CN(C)C(=O)c2cc(-c3ccc(F)cc3)nc3ccccc23)c1	RGS4 act -7.6 | RGS4 act valid 86 | M3R Ca counter 64
COC(=O)NC(=S)Nc1ccc(Oc2ccc(Cl)cc2Cl)c(Cl)c1	RGS4 act -7.77 | RGS4 act valid 92.5 | M3R Ca counter 70.3
COc1ccccc1N(C(=O)CCl)c1cn(C(C)=O)c2ccccc12	RGS4 act -8.85 | RGS4 act valid inactive | M3R Ca counter inactive
O=C(c1ccc2c(=O)n3c(nc2c1)CCCCC3)N1CCN(c2ccccc2)CC1	none
Cc1ccnc(Nc2nc(-c3ccc(F)cc3)cs2)c1	RGS4 act -8.75 | RGS4 act valid 91.5 | M3R Ca counter 74.3
CC(C)n1cc([C@@H]2C[C@H]3CN(Cc4cccc(Cl)c4)C(=O)[C@]34CCCN24)cn1	RGS4 act -7.6 | RGS4 act valid 46 | M3R Ca counter 84
CCCCc1n[nH]c(=S)n1Cc1ccc(C)cc1	RGS4 act -8.26 | RGS4 act valid 72.0 | M3R Ca counter 29.3
Cc1cc(C)cc(NC(=O)c2ccc(Cn3nc(C)c(Cl)c3C)o2)c1	RGS4 act -12 | RGS4 act valid 70 | M3R Ca counter 64
N#Cc1cc(Cl)c(NCC2CCCO2)cc1C#N (stereo not given)	none
CN(C)CCC#CC(O)(c1ccccc1)c1ccccc1	RGS4 act -9.9 | RGS4 act valid 87.5 | M3R Ca counter 46.8
Cc1ccc(Sc2c(C#N)c(-c3ccccc3)nn2C)cc1	RGS4 act -7.95 | RGS4 act valid 74.5 | M3R Ca counter 36.3
